About 1,200 (1.8%) of roughly 65,000 compounds were called active. What follows is part of a selection rich in actives, with near analogues and random picks from the rest. Unmarked numbers belong to inactive results.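 Rule for the calls: active = activation above the mean activation of all tested compounds plus 3 SD (cut at about 50% in these data); inactive = the rest.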

Steroidogenic factor 1 (Homo sapiens), sequence (Q13285 whole entry, looked up, the tested form may be a part): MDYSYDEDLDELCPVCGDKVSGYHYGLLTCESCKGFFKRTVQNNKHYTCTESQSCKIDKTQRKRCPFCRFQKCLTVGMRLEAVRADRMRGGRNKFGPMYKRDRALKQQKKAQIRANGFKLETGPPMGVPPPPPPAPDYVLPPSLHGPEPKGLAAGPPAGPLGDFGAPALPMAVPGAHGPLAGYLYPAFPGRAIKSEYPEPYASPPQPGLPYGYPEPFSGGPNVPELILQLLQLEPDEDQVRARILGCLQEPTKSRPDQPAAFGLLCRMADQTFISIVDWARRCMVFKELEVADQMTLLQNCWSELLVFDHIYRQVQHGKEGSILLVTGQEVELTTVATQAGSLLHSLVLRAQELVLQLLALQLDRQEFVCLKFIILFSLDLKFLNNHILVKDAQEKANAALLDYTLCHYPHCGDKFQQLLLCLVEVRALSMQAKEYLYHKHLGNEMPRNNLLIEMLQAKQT

The experiment has as its target Steroidogenic factor 1 (Homo sapiens) (UniProt Q13285). The experiment can be described thus: activators of human SF-1, primary screen, cell-based, CHO-K1, Gal4-SF-1 LBD, luciferase luminescence (AID 522). The following applies: CHO-K1 Gal4-SF-1 LBD luciferase reporter; at 10 µM; stronger effect = higher value; % increase over DMSO SF-1-specific signal. An outline of the steps:
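Assay system: CHO-K1 cells co-transfected with Gal4 DBD–human SF-1 LBD, 5xGal4 luciferase reporter; doses: 10 µM only; incubation: 20 h compound exposure at 37 °C after 1 h cell settling; signal: luciferase light emission; evaluation: percent activation versus DMSO; repeats: one test per compound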
For orientation: In a reporter assay the amount or activity of a reporter protein is the signal.
As for `CC(=O)Nc1ccc(S(=O)(=O)N2CCN(C3CCCCCCC3)CC2)cc1`, the activation is -6.4%. For `COc1ccc(S(=O)(=O)N2CCCC2)c(C)c1C`, the activation is -8.5%. Consider `COc1cc(NS(=O)(=O)c2ccccc2)ccc1-n1nc(C)cc1C`, for which the activation was -10.6%. `CN(C)Cc1c(C#N)c2ccccc2n1C`: the activation was -11.9%.

Turning to `Fc1ccc2nc(Nc3nc4c(s3)CCCC4)sc2c1`, the activation is 90% (active). For the molecule `Cc1ccc(F)cc1NC(=O)Cc1nn(C)c(=O)c2ccccc12`, the activation was -42.9%. Regarding `Cc1cc(C)nc(NC(=O)Nc2ccccc2C(F)(F)F)n1`, the activation was 14.8%. For the molecule `O=C(c1cccc(C(=O)N2CCc3ccccc32)n1)N1CCc2ccccc21`, the activation was -0.8%. The same measure for `Cc1cccc(-c2noc(-c3ccc(F)cc3)n2)c1`: 77.6% (active).

As for `CCc1nc(Nc2ccc3nccnc3c2)c2oc3ccccc3c2n1`, the activation is 50.3% (active). `COc1ccc(CC(=O)Nc2ccc(-c3nnc(-c4ccccc4)o3)cc2)cc1`: the activation is -59.5%. Take `CS(=O)(=O)c1ccc2nc(NC(=O)CN3CCCCCC3)sc2c1`: the activation was -3.6%. As to `Cn1c(COc2ccc(Cl)cc2)nc2ccccc2c1=O`, the activation was 45%. On to `CCOc1nc(-c2ccc(OC)cc2)ccc1-c1noc(-c2cc(OC)c(OC)c(OC)c2)n1`, for which the activation was -8.3%. With `O=C(CN1CCN(C(=O)c2ccco2)CC1)Nc1ccc(Cl)c(C(F)(F)F)c1`, the activation was 11.1%. In the case of `CN(C(=O)c1ccccn1)c1nnc(-c2ccccn2)s1`, the activation was 56.6% (active).

As for `CCOC(=O)c1sc(/N=C/Nc2nc(C)c(C(=O)OCC)s2)nc1C`, the activation is -2%. `COC(=O)C(NC(C)=O)(Nc1nc2c(s1)CCCC2)C(F)(F)F` (centres undefined): the activation is -0.1%. The same measure for `O=C(NCc1ccccc1)C1C(=O)N(Cc2ccccc2)C(=O)C1C1(O)CCCC1` (centres undefined): -4.5%; for `COc1ccc(N2CCN(C(=O)CSc3nnc4ncccn34)CC2)cc1`: -2.5%; for `CCOC(=O)C1CCN(C(=O)Cc2c(C(=O)O)[nH]c3ccccc23)CC1`: -12.1%. In the case of `COc1ccccc1OCCC(=O)OCC(=O)NC(=O)NC(C)(C)C` it was 8.8%; in that of `CN1CCN(CC(=O)Nc2sc3c(c2C#N)CCC(C(C)(C)C)C3)CC1` (centres undefined), 17.2%; in that of `O=C(NC1=NCCS1)c1ccc(Cl)s1`, 66.2% (active). The same measure for `COc1ccc(CC(=O)Nc2ccc(-c3nnc(-c4ccc(C)cc4)o3)cc2)cc1`: -47.6%; for `CCOC(=O)N1CCN(C(=O)C2CC(c3ccc(F)cc3)=NO2)CC1` (centres undefined): -7.2%; for `COc1ccc(NC(=O)c2c(C)oc3c2CCCC3)cc1`: 26.5%. For the molecule `CCc1nnc(NC(=O)c2c(O)c3c([nH]c2=O)CCCC3)s1`, the activation is 29.1%.

As for `Cc1cccc(NC(=O)COc2ccccc2C)n1`, the activation is -19.2%. For the molecule `CCN(CC)c1ccc(C(=O)OCC(=O)c2ccco2)cc1`, the activation is 53.6% (active).

`CCc1nnc(NC(=O)CSc2nnc(COc3ccc(C#N)cc3)n2-c2ccccc2)s1`: the activation is 0.6%. Regarding `Cc1cc2nc(-c3ccc(NC(=O)c4cccnc4)cc3)oc2cc1C`, the activation is 54.8% (active). As for `CCc1ccccc1N(CC(=O)NCCSCc1ccco1)S(C)(=O)=O`, the activation was 4.6%. As to `CCOc1cccc(NC(=O)C2CCCN(S(=O)(=O)c3ccc(OC)cc3)C2)c1` (centres undefined), the activation is 0.1%. Regarding `CCN1C(=O)/C(=C2\SC(N3CCCCC3)=NC2=O)c2ccccc21`, the activation is 53.9% (active). Consider `CCCc1[nH]nc2c1C(c1c(C)nn(-c3ccccc3)c1Cl)C(C#N)=C(N)O2` (centres undefined), for which the activation was 6.3%.

`COc1ccc(C(=O)Nc2ccc3c(c2)OCO3)cc1OC`: the activation is 55% (active). With `CNC(=O)NCCN1CCCC1=O`, the activation was 1%.

Consider `O=C(O)CSCNC(=O)CC12CC3CC(CC(C3)C1)C2`, for which the activation was -5.6%. Take `CCOC(=O)c1cc(-c2nnc(-c3cc(OC)c(OC)c(OC)c3)o2)c(C)nc1C`: the activation was -11%. As for `CC(Cc1cccs1)NC(=O)NC1CCCCC1` (centres undefined), the activation was 41.1%. Turning to `CC(=O)Oc1ccc(C)cc1N1C(=O)c2ccc(C(=O)O)cc2C1=O`, the activation was -0.3%. In the case of `CC(C)Cc1cc(C(=O)NCCc2ccccc2)no1`, the activation is 80.7% (active). The same measure for `CCN1C(=O)/C(=C\N2CCN(c3ccccc3)CC2)SC1=S`: -22.3%; for `CCOC(=O)C1CCN(C(=O)CC2C(=O)N(Cc3ccccc3)C(C)c3nc4ccccc4n32)CC1` (centres undefined): 14.5%; for `COc1ccc(S(=O)(=O)NC2(C(F)(F)F)N=C3SCCN3C2=O)cc1` (centres undefined): 19.3%. `COc1ccc(-c2nc(-c3ccccc3)no2)c(OC)c1`: the activation was -82.9%. Turning to `Nc1ncc(-c2cc3ccccc3oc2=O)s1`, the activation was 79.3% (active). Turning to `Cc1cc(C(F)(F)F)c(C#N)c(SCC(=O)NC2CC2)n1`, the activation is -6.7%. Regarding `Cc1cc(NC(=O)c2cnn3cccnc23)n(-c2ccccc2)n1`, the activation was 2.1%. With `CC(C)NC(=O)CCCn1c(=S)[nH]c2cc3c(cc2c1=O)OCO3`, the activation was 2.9%.

Consider `CN(c1ccc(C(=O)NCCC2=CCCCC2)cc1)S(C)(=O)=O`, for which the activation was 55.4% (active). In the case of `Cc1cc(Br)ccc1NC(=O)C1CCCO1` (centres undefined) it was -10.5%; in that of `COc1ccccc1Nc1ncc(C(C)=O)c(C)n1`, 34%; in that of `COc1ccccc1CNC(=O)CCn1c(=O)sc2ccccc21`, -21.4%. In the case of `O=C(CSc1nnc(-c2ccc(NS(=O)(=O)c3ccccc3)cc2)o1)NCC1CCCO1` (centres undefined), the activation was -0.8%. `COc1ccc(OC)c(N=Cc2c(O)[nH]c3ccccc23)c1`: the activation is 0.1%. Regarding `CCc1nnc(NC(=O)C2CCCN2S(=O)(=O)c2ccccc2)s1` (centres undefined), the activation is -4.2%.

Turning to `Cn1c(/C(C#N)=C2/CCCCCN2)nc2ccccc21`, the activation was 9.6%. Turning to `O=C(Nc1ccc(-c2nnc(-c3ccccc3)o2)cc1)C1CCCO1` (centres undefined), the activation was 65.9% (active). Regarding `Cn1nnc2cc(C(=O)NCCC3=CCCCC3)ccc21`, the activation is 49.9% (active). For `Cc1cccc(N2CCN(Cc3c(C)n(C)n(-c4ccccc4)c3=O)CC2)c1C`, the activation was 15.3%. On to `CC(=O)c1cc(C#N)c(SCC(=O)C(C)(C)C)nc1C`, for which the activation is 57.1% (active). With `O=C(Nc1cccnc1)c1ccc2c(c1)OCO2`, the activation was 13.2%. As for `O=C(Cc1nn[nH]n1)NCCC1=CCCCC1`, the activation is 3.7%.

Take `CCOc1ccccc1Nc1nnc(SCC(=O)Nc2cc(C)on2)s1`: the activation is -12.5%.

As for `O=C(CSc1nnc(-c2c[nH]c3ccccc23)n1-c1ccc(F)cc1)NCc1ccco1`, the activation is 15.7%. As for `CCOC(=O)c1nnn(CC(=O)Nc2cccc(F)c2)c1C(=O)OCC`, the activation was 2.1%. In the case of `CCCCOc1ccc(-c2nnc(-c3ccco3)o2)cc1` it was 23.6%. Consider `COc1ccc(NC(=O)Nc2cccc3cccnc23)cc1`, for which the activation is 65.5% (active). Consider `COc1ccc(S(=O)(=O)N2CCN(C(=O)c3cccs3)CC2)cc1OC`, for which the activation is -5.5%. For `COc1ccc2c(c1)CCc1c(C(=O)N3CCCC3)noc1-2`, the activation is 55.3% (active). Regarding `CCc1nnc(NC(=O)CSc2nnc(Cc3ccccc3)n2-c2ccc(OC)cc2)s1`, the activation is -17.5%. For `COc1cc(C2C(C(=O)c3ccc(C)o3)=C(O)C(=O)N2CCc2ccccc2)ccc1O` (centres undefined), the activation is 8.7%. For `Cc1ccccc1Cn1c(=O)[nH]c2ccccc21`, the activation is -12.9%. Turning to `COc1cccc(N2CCN(C3CC(=O)N(c4ccc(Cl)cc4)C3=O)CC2)c1` (centres undefined), the activation is -14.7%.

For `Cc1ccc(Cn2ccc(NC(=O)C3C4CCC(C4)C3C(=O)O)n2)cc1` (centres undefined), the activation was 3.1%. In the case of `CCC(Oc1ccccc1)C(=O)NCc1cccnc1` (centres undefined), the activation is -4.9%. As for `O=C(COc1cccc(-n2cnnn2)c1)NCCC1=CCCCC1`, the activation was -3.3%. Turning to `COc1ccc(OC)c(C2N(c3ccccn3)C(=O)C3CCCN32)c1` (centres undefined), the activation is -12.3%.

Take `O=C(Nn1cnc2ccccc2c1=O)c1ccc(F)cc1Cl`: the activation was 64.7% (active). The same measure for `O=C(CCc1ccccc1)Nc1cccc(-c2nnc(-c3ccco3)o2)c1`: 27.9%; for `Cc1cc(C(=O)NCCCc2ccccc2)no1`: 16.8%; for `CCOC(=O)N1CCN(C(=O)C2CCN(S(C)(=O)=O)CC2)CC1`: 10.2%.

As to `COC(=O)Cc1cc(=O)n(-c2nc3ccccc3s2)[nH]1`, the activation was -3%. The same measure for `N#CC1=C(N)C(C#N)(C#N)[C@H](c2ccsc2)[C@H]2COCC=C12`: -1.6%; for `O=C(C1CCC(C(=O)N2CCCC2)CC1)N1CCCC1` (centres undefined): -2.5%; for `CCC(=O)NC(=Nc1nc2ccccc2s1)NC(=O)CC`: 60.7% (active). In the case of `O=C(CSc1nnc(-c2ccco2)n1Cc1ccccc1)NC(=O)NCc1ccco1` it was -12.1%; in that of `CN(C)CCSc1nc(N)c2c3c(sc2n1)COC(C)(C)C3`, 3.5%; in that of `O=C(Nc1cccc2cccnc12)c1cccc(N2C(=O)CCC2=O)c1`, 9%. Take `COc1ccc(NC(=O)c2cccc(NC(=O)c3ccco3)c2)c(OC)c1`: the activation was -29.9%.

Consider `N#Cc1nc(COc2ccc(-c3ccccc3)cc2)oc1NCc1cccnc1`, for which the activation is -9.1%. Take `Cc1ccc(N2C(=O)c3ccccc3C2(O)c2ncc[nH]2)cc1` (centres undefined): the activation was 6.2%. In the case of `Cc1cc(NC(=O)COc2ccc(Cl)cc2Cl)n(CCC#N)n1` it was 28.2%. Consider `Clc1cccc(Cl)c1Cn1nnc(-c2cccs2)n1`, for which the activation is 50.8% (active). In the case of `COc1ccccc1NC(=O)CSc1nnc(-c2ccoc2C)n1CCc1ccccc1`, the activation was -3.3%. The same measure for `CN(C(=O)COc1ccccc1)c1nnc(-c2ccncc2)s1`: -6.7%. In the case of `COCCCNC(=O)Cn1cc(C(=O)C2CC2)c2ccccc21` it was 1.7%. For the molecule `C=CCn1c(C)cc(C(=O)CN2C(=O)c3ccccc3C2=O)c1C`, the activation is 27.3%. In the case of `CCCCOC(=O)c1ccc(N2C(=O)CC(N3CCN(C/C=C/c4ccccc4)CC3)C2=O)cc1` (centres undefined) it was -6.3%; in that of `CCOC(=O)c1cccc(NC(=O)CN(c2ccc(C)cc2)S(=O)(=O)c2c(C)noc2C)c1`, -5.1%. Regarding `CCOC(=O)c1ccc(-c2ccc(C(=O)Nc3cccnc3)o2)cc1`, the activation is 51.3% (active). The same measure for `Cn1nnnc1SCC(=O)N1CCN(Cc2ccccc2)CC1`: -17.2%.

The values above are taken from PubChem BioAssay AID522 (The Scripps Research Institute Molecular Screening Center, 2006).
